Assay results reported in ChEMBL document CHEMBL3392953, “Synthesis and biological evaluation of furanoallocolchicinoids” (J Med Chem, 2015).
The source made the active and inactive calls. No cut-off for these calls is given here.

How the values were obtained:
HEK293 [1] = test: Induction of cell cycle arrest in HEK293 cells assessed as accumulation at G1 phase at 200 nM after 72 hrs by propidium iodide staining based flow cytometry (reference value: 76 +/ 5%); format: functional, Homo sapiens
Mus musculus [2] = test: Toxicity in C57BL/6 mouse assessed as interphase microtubule de-stabilizing activity by measuring influx of rhodamine in to heart at 1 mg/kg, iv co-administered with rhodamine B by fluorimetry; format: organism-based; design: dose 1 mg/kg, route intravenous; conditions: in vivo
Summary of the method: (§1)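 Intact mice, 6–8 wk, 3 per group; compound dissolved in DMSO at 20 mM, 4 µl diluted into 200 µl saline (1 mg/kg), mixed with 50 µl rhodamine B, single i.v. injection; controls DMSO plus rhodamine B. Killed 4 h later; organs cut, extracted in 0.3N acid in ethanol 2 h at 37 °C, centrifuged, supernatant fluorescence read with 540 nm filter.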

HEK293 [3] = test: Growth inhibition of HEK293 cells at 100 uM after 72 hrs by MTT assay; format: functional; conditions: Homo sapiens, HEK293, 72 h; read-out: GI
ASPC1 [4] = test: Induction of apoptosis in human AsPC1 cells assessed as mitochondria depolarization at 200 nM after 72 hrs by Hoechst 33342 and mitotracker red staining based confocal microscopy; format: functional, cell-based
Summary of the method: (§2)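 AsPC-1 cells grown overnight on coverslips, then cultured 72 h with compound at various concentrations in complete medium. Hoechst 33342 and MitoTracker Red added for 1 h; cells fixed in 1% paraformaldehyde, mounted in Mowiol, and examined by confocal microscopy for nuclear and mitochondrial morphology.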

HEK293 [5] = test: Induction of cell cycle arrest in HEK293 cells assessed as G1/G2 phase ratio at 200 nM after 72 hrs by propidium iodide staining based flow cytometry (reference value: 3.6); format: functional, Homo sapiens
[6] = Growth inhibition of mouse W1308 cells at 100 uM after 72 hrs by MTT assay; format: functional; conditions: W1308, 72 h, read-out: GI
Mus musculus [7] = test: (§3) Toxicity in ip dosed C57BL/6 mouse measured after 24 to 48 hrs; format: organism-based; conditions: mouse, in vivo
Summary of the method: (§4)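 Acute toxicity: single doses given i.p. or i.v. to 6–8 wk C57BL/6 mice to determine LD100 and LD50; lethality observed 24–48 h after injection.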

[8] = as §3; format: organism-based; conditions: C57BL/6, mouse, in vivo; summary of the method: as §4
Jurkat [9] = test: Induction of cell cycle arrest in human Jurkat cells assessed as G1/G2 phas e-ratio at 200 nM after 72 hrs by propidium iodide staining based flow cytometry (reference value: 2.7); format: functional
ASPC1 [10] = test: Induction of apoptosis in human AsPC1 cells assessed as mitochondria enlargement at 200 nM after 72 hrs by Hoechst 33342 and mitotracker red staining based confocal microscopy; format: functional, cell-based; summary of the method: as §2
[11] = Induction of apoptosis in mouse W1308 cells 200 nM after 72 hrs by propidium iodide staining based flow cytometry (reference value: 0.3 +/ 0.1); format: functional
Jurkat [12] = test: Induction of cell cycle arrest in human Jurkat cells assessed as accumulation at G2/M phase at 200 nM after 72 hrs by propidium iodide staining based flow cytometry (reference value: 27 +/ 2%); format: functional
HEK293 [13] = test: Induction of apoptosis in HEK293 cells at 200 nM after 72 hrs by propidium iodide staining based flow cytometry (reference value: 3 +/- 1%); format: functional, Homo sapiens
ASPC1 [14] = test: Induction of cell cycle arrest in human AsPC1 cells assessed as G1/G2 phase ratio at 200 nM after 72 hrs by propidium iodide staining based flow cytometry (reference value: 1.9); format: functional
Mus musculus [15] = test: Toxicity in mouse MMTV-Wnt-1 cells implanted C57BL/6 mouse assessed as induction of neurological symptoms at 0.4 mg/kg, iv once weekly for four weeks; format: organism-based; design: dose 0.4 mg/kg, route intravenous; conditions: in vivo
Summary of the method: (§5)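 C57BL/6 mice, 6–8 wk, inoculated subcutaneously with Wnt-1 tumor cells in 50 µl PBS into left inguinal fat pad under anesthesia. Treatment started at day 27 in mice with palpable tumors (n=7 per group). Compound in 200 µl saline given i.v. into orbital sinus at days 27, 34, 41, 48; controls received saline. Tumors measured by caliper twice weekly, volume (W²×L)/2. Study ended day 51.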

[16] = Induction of cell cycle arrest in mouse W1308 cells assessed as accumulation at G2/M phase at 200 nM after 72 hrs by propidium iodide staining based flow cytometry (reference value: 56 +/ 1%); format: functional
ASPC1 [17] = test: Induction of apoptosis in human AsPC1 cells assessed as double nucleated cells level at 200 nM after 72 hrs by Hoechst 33342 and mitotracker red staining based confocal microscopy; format: functional, cell-based; summary of the method: as §2
Jurkat [18] = test: Induction of cell cycle arrest in human Jurkat cells assessed as accumulation at G1 phase at 200 nM after 72 hrs by propidium iodide staining based flow cytometry (reference value: 72 +/ 4%); format: functional
[19] = Induction of apoptosis in mouse W1308 cells assessed as pre-apoptotic cells level at 200 nM after 48 hrs by 3,3'-dihexyloxacarbocyanine iodide and propidium iodide staining based flow cytometry (reference value: 17%); format: functional
ASPC1 [20] = test: Induction of apoptosis in human AsPC1 cells assessed as cell fractionation level at 200 nM after 72 hrs by Hoechst 33342 and mitotracker red staining based confocal microscopy; format: functional; summary of the method: as §2
[21] = Induction of cell cycle arrest in mouse W1308 cells assessed as G1/G2 phase ratio at 200 nM after 72 hrs by propidium iodide staining based flow cytometry (reference value: 0.8); format: functional
Mus musculus [22] = test: Toxicity in C57BL/6 mouse assessed as interphase microtubule de-stabilizing activity by measuring leakage of rhodamine through the gut at 1 mg/kg, iv co-administered with rhodamine B by fluorimetry; format: organism-based; design: dose 1 mg/kg, route intravenous; conditions: in vivo; summary of the method: as §1
[23] = Induction of cell cycle arrest in mouse W1308 cells assessed as accumulation at G1 phase at 200 nM after 72 hrs by propidium iodide staining based flow cytometry (reference value: 43 +/ 2%); format: functional
Mus musculus [24] = test: (§6) Toxicity in iv dosed C57BL/6 mouse measured after 24 to 48 hrs; format: organism-based; conditions: mouse, in vivo; summary of the method: as §4
[25] = as §6; format: organism-based; conditions: C57BL/6, mouse, in vivo; summary of the method: as §4
ASPC1 [26] = test: Induction of apoptosis in human AsPC1 cells at 200 nM after 72 hrs by propidium iodide staining based flow cytometry (reference value: 2.2 +/ 0.1%); format: functional
ASPC1 [27] = test: Growth inhibition of human AsPC1 cells at 100 uM after 72 hrs by MTT assay; format: functional; conditions: ASPC1, 72 h, read-out: GI
HEK293 [28] = test: Induction of cell cycle arrest in HEK293 cells assessed as accumulation at G2/M phase at 200 nM after 72 hrs by propidium iodide staining based flow cytometry (reference value: 21 +/- 2%); format: functional, Homo sapiens
[29] = Reduction in blood-brain barrier permeability in […]; format: ADME, tissue-based, C57BL/6, Endothelial cell; design: scale not given: the % may be the effect or the level left; conditions: mouse; summary of the method: as §1
Jurkat [30] = test: Growth inhibition of human Jurkat cells at 100 uM after 72 hrs by MTT assay; format: functional; conditions: read-out: GI
Mus musculus [31] = test: Antitumor activity against mouse MMTV-Wnt-1 cells implanted in C57BL/6 mouse assessed as reduction in tumor volume at 0.4 mg/kg, iv once weekly for four weeks; format: functional, organism-based; design: dose 0.4 mg/kg; summary of the method: as §5
HEK293 [32] = test: Cytotoxicity against HEK293 cells after 72 hrs by MTT assay; format: functional, cell-based; conditions: Homo sapiens, HEK293, 72 h
Summary of the method: (§7)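 Cells seeded at 3x10^5 cells/mL 24 h before assay (HEK293, AsPC-1 in DMEM; Jurkat, W1308 in RPMI-1640; 10% FCS, 2-ME). Tenfold dilutions from […] to 1 nM added; untreated cells as controls. 72 h incubation, MTT 250 µg/ml added for last 6 h, formazan dissolved in DMSO, OD read. IC50 from titration curves; inhibition index = 1 − OD(treated)/OD(control).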

Mus musculus [33] = test: Toxicity in mouse MMTV-Wnt-1 cells implanted C57BL/6 mouse assessed as induction of behavior changes at 0.4 mg/kg, iv once weekly for four weeks; format: organism-based; design: dose 0.4 mg/kg, route intravenous; conditions: in vivo; summary of the method: as §5
[34] = Inhibition of lamb brain tubulin polymerization assessed as reduction in microtubule assembly by spectrophotometry; design: species or system Ovis aries
Summary of the method: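 Tubulin purified from lamb brain by ammonium sulfate fractionation and ion-exchange chromatography. Assembly in 20 mM sodium phosphate, 1 mM EGTA, 10 mM MgCl2, 3.4 M glycerol, 1 mM GTP, pH 6.5, started by warming to 37 °C; turbidity followed at 350 nm over time. Inhibition plotted against ligand:tubulin molar ratio.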

ASPC1 [35] = test: Induction of cell cycle arrest in human AsPC1 cells assessed as accumulation at G1 phase at 200 nM after 72 hrs by propidium iodide staining based flow cytometry (reference value: 65 +/ 3%); format: functional
ASPC1 [36] = test: Cytotoxicity against human AsPC1 cells after 72 hrs by MTT assay; format: functional, cell-based; conditions: ASPC1, 72 h; summary of the method: as §7
[37] = Induction of apoptosis in mouse W1308 cells assessed as apoptotic cells level at 200 nM after 48 hrs by 3,3'-dihexyloxacarbocyanine iodide and propidium iodide staining based flow cytometry (reference value: 11%); format: functional
Mus musculus [38] = test: Toxicity in mouse MMTV-Wnt-1 cells implanted C57BL/6 mouse assessed as induction of weight loss at 0.4 mg/kg, iv once weekly for four weeks; format: organism-based; design: dose 0.4 mg/kg, route intravenous; conditions: in vivo; summary of the method: as §5
Mus musculus [39] = test: Toxicity in C57BL/6 mouse assessed as interphase microtubule de-stabilizing activity by measuring influx of rhodamine in to spleen at 1 mg/kg, iv co-administered with rhodamine B by fluorimetry; format: organism-based; design: dose 1 mg/kg, route intravenous; conditions: in vivo; summary of the method: as §1
Jurkat [40] = test: Induction of apoptosis in human Jurkat cells at 200 nM after 72 hrs by propidium iodide staining based flow cytometry (reference value: 0.9 +/ 0.2%); format: functional
[41] = Cytotoxicity against mouse W1308 cells after 72 hrs by MTT assay; format: functional, cell-based; conditions: W1308, 72 h; summary of the method: as §7
ASPC1 [42] = test: Induction of apoptosis in human AsPC1 cells assessed as apoptotic body formation at 200 nM after 72 hrs by Hoechst 33342 and mitotracker red staining based confocal microscopy; format: functional, cell-based; summary of the method: as §2
ASPC1 [43] = test: Induction of cell cycle arrest in human AsPC1 cells assessed as accumulation at G2/M phase at 200 nM after 72 hrs by propidium iodide staining based flow cytometry (reference value: 34 +/ 3%); format: functional
Jurkat [44] = test: Cytotoxicity against human Jurkat cells after 72 hrs by MTT assay; format: functional, cell-based; summary of the method: as §7

## COc1cc2c(c(OC)c1OC)-c1cc3cc(CO)oc3cc1[C@@H](NC(C)=O)CC2
HEK293 [1]
  Activity: 22%
Mus musculus [2]
  Activity: Toxic
HEK293 [3]
  inhibition of growth at 100 µM: 60%
ASPC1 [4]
  Activity: Active
HEK293 [5]
  Ratio: 0.3
[6]
  inhibition of growth at 100 µM: 60%
Mus musculus [7]
  LD100: 0.8 mg/kg
[8]
  LD50: 0.3 mg/kg
Jurkat [9]
  Ratio: 0.6
ASPC1 [10]
  Activity: Active
[11]
  Activity: 2.3%
Jurkat [12]
  Activity: 62%
HEK293 [13]
  Activity: 6%
ASPC1 [14]
  Ratio: 0.7
Mus musculus [15]
  Activity: Non-toxic
[16]
  Activity: 80%
ASPC1 [17]
  Activity: Active
Jurkat [18]
  Activity: 34%
[19]
  Activity: 14%
ASPC1 [20]
  Activity: Active
[21]
  Ratio: 0.2
Mus musculus [22]
  Activity: Toxic
[23]
  Activity: 18%
Mus musculus [24]
  LD100: 2 mg/kg
[25]
  LD50: 0.8 mg/kg
ASPC1 [26]
  Activity: 1.2%
ASPC1 [27]
  inhibition of growth at 100 µM: 60%
HEK293 [28]
  Activity: 72%
[29]
  Activity: 40%
Jurkat [30]
  inhibition of growth at 100 µM: 60%
Mus musculus [31]
  growth inhibition (GI): Active
HEK293 [32]
  IC50: < 20 nM
Mus musculus [33]
  Activity: Non-toxic
[34]
  IC50: 0.08 molar ratio
ASPC1 [35]
  Activity: 27%
ASPC1 [36]
  IC50: < 50 nM
[37]
  Activity: 11%
Mus musculus [38]
  Activity: Non-toxic
Mus musculus [39]
  Activity: Toxic
Jurkat [40]
  Activity: 2.2%
[41]
  IC50: < 20 nM
ASPC1 [42]
  Activity: Active
ASPC1 [43]
  Activity: 72%
Jurkat [44]
  IC50: < 20 nM

## COc1cc2c(c(OC)c1OC)-c1cc3cc(COC(C)=O)oc3cc1[C@@H](NC(C)=O)CC2
HEK293 [3]
  inhibition of growth at 100 µM: 50%
[6]
  inhibition of growth at 100 µM: 50%
ASPC1 [27]
  inhibition of growth at 100 µM: 50%
Jurkat [30]
  inhibition of growth at 100 µM: 50%
HEK293 [32]
  IC50: 1000 nM
ASPC1 [36]
  IC50: 2000 nM
[41]
  IC50: 1000 nM
Jurkat [44]
  IC50: 1000 nM

## COc1cc2c(c(OC)c1OC)-c1cc3ccn(C)c3cc1C(=O)CC2
HEK293 [32]
  IC50: < 200 nM
ASPC1 [36]
  IC50: 800 nM
[41]
  IC50: < 200 nM
Jurkat [44]
  IC50: < 100 nM

## COc1cc2c(c(OC)c1OC)-c1ccc3c(ccn3C)c1C(=O)CC2
[19]
  Activity: 20%
HEK293 [32]
  IC50: < 20 nM
ASPC1 [36]
  IC50: < 20 nM
[37]
  Activity: 29%
[41]
  IC50: < 20 nM
Jurkat [44]
  IC50: < 20 nM
